# Experimental data as given in ChEMBL document CHEMBL3227967, “Quantitative structure-activity relationships in 1-aryl-2-(alkylamino)ethanol antimalarials” (J Med Chem, 1979).
# Tested on: not listed separately
# Assay: Lipophilicity, log P of the compound in 0.1 N HCl solution
# Format: physicochemical
# Conditions: 0.1 N HCl solution; read-out: logP
# Outline: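 Partition coefficients of the hydrochloride salts were measured from 0.1 N HCl solution unless a footnote says otherwise. Some entries were not measured. They were calculated by adding the Δlog P of the corresponding phenanthrene analogues to the measured log P of a reference hydrochloride.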
row,SMILES,logP
1,CCCCN(CCCC)CC(O)c1cnc2c(C(F)(F)F)cccc2c1Cl (centres undefined),2.63
2,CCN(CC)CC(O)c1cc(Cl)cc2c(C)ccnc12 (centres undefined),5.25
3,CCN(CC)CC(O)c1cc(-c2ccccc2)nc2ccccc12 (centres undefined),0.94
4,CCCCCCCN(CCCCCCC)CC(O)c1cccc2ccc3c4ccccc4cc(Br)c3c12 (centres undefined),7.69
5,CCCCCCCN(CCCCCCC)CC(O)c1ccc(Cl)c2c(C)ccnc12 (centres undefined),5.25
6,CCCCN(CCCC)CC(O)c1cc(Cl)cc2cccnc12 (centres undefined),1.75
7,CCCCN(CCCC)CC(O)c1cccc2cc(Cl)ccc12 (centres undefined),2.19
8,CCCCCNCC(O)c1cc2ccccc2c2ccccc12 (centres undefined),2.8
9,CCCCCCCN(CCCCCCC)CC(O)c1cc2ccccc2c2ccccc12 (centres undefined),5.94

# Tested on: Plasmodium berghei
# Assay: Antimalarial activity against Plasmodium berghei
# Format: functional
# Conditions: not given
row,SMILES,log(1/C)
1,CCC(C)N(C)CC(O)c1cc(-c2ccc(Cl)cc2)nc(-c2ccc(Cl)cc2)c1 (centres undefined),3.59
2,CCCCN(CCCC)CC(O)c1cc2c(Br)cc(Br)cc2c2cc(Br)ccc12 (centres undefined),4.19
3,CCCCCCN(CCCCCC)CC(O)c1cc(-c2ccc(Cl)c(Cl)c2)nc2cc(OC)ccc12 (centres undefined),3.1
4,CCCCN(CCCC)CC(O)c1cc2c(Cl)cc(Cl)cc2c2ncccc12 (centres undefined),2.94
5,CCCCN(CCCC)CC(O)c1cc(-c2ccc(Cl)cc2)cc2ccc(OC)cc12 (centres undefined),3.9
6,CCCCNCC(O)c1cc(-c2cccc(C(F)(F)F)c2)nc(C(F)(F)F)c1 (centres undefined),3.69
7,CCCCN(CCCC)CCC(O)c1cc(-c2ccc(C(F)(F)F)cc2)nc(-c2ccc(C(F)(F)F)cc2)c1 (centres undefined),4.57
8,C=C[C@H]1CN2CC[C@H]1C[C@H]2[C@H](O)c1cc(-c2ccccc2)nc2ccc(OC)cc12,2.72
9,CCN(CC)CC(O)c1cc2cc(Cl)ccc2c2cc(Cl)ccc12 (centres undefined),4.06
10,OC(CC1CCCCN1)c1cc(Nc2ccc(Cl)cc2)nc2ccccc12 (centres undefined),2.52
11,CCCN(CCC)CC(O)c1cc2cc(C(F)(F)F)cc(C(F)(F)F)c2c2cc(Cl)c(Cl)cc12 (centres undefined),5.18
12,CCCCN(CCCC)CC(O)c1c2ccccc2cc2ccccc12 (centres undefined),2.35
13,OC(CC1CCCCN1)c1cc(Oc2ccc(Cl)cc2)nc2c(Cl)cc(Cl)cc12 (centres undefined),4.16
14,CCCCN(CCCC)CC(O)c1cc(-c2ccc(F)cc2)nc(-c2ccc(F)cc2)c1 (centres undefined),3.23
15,CCCCCCCN(CCCCCCC)CC(O)c1c2cccc(Cl)c2cc2c(Cl)cccc12 (centres undefined),3.92
16,CCCCCCCN(CCCCCCC)CC(O)c1cc2ccc(Cl)cc2c2ncccc12 (centres undefined),2.48
17,OC(CC1CCCN1)c1cc(-c2ccccc2)nc2ccccc12 (centres undefined),2.26
18,CCCCN(CCCC)CC(O)c1cc(-c2ccc(Cl)cc2Cl)nc2c(Cl)cc(Cl)cc12 (centres undefined),3.66
19,CCC(C)NCC(O)c1cc(-c2ccc(C(F)(F)F)cc2)nc(-c2ccc(C(F)(F)F)cc2)c1 (centres undefined),4.15
20,CCCCN(CCCC)CC(O)c1cc(-c2ccc(Cl)cc2)nc2c(OC)ccc(OC)c12 (centres undefined),2.52
21,CCN(CC)CC(O)c1cc2ccc(Cl)cc2nc1-c1ccc(Cl)cc1 (centres undefined),2.11
22,OC(CC1CCCCN1)c1ccnc2cc(Cl)ccc12 (centres undefined),2.14
23,CCCCN(CCCC)CC(O)c1cc(-c2cc(OC)c(OC)c(OC)c2)nc2c1cc(Cl)c1ccccc12 (centres undefined),3.32

row,SMILES,log(1/C)
1,CCCCN(CCCC)CC(O)c1cc(-c2ccc(Cl)c(Cl)c2)cc2cc(Cl)c(OC)cc12 (centres undefined),3.06
2,CCCCN(CCCC)CC(O)c1cc2cc(Cl)cc(Cl)c2c2cc(SC)ccc12 (centres undefined),3.88
3,CCN(CC)CC(O)c1cc(-c2ccccc2)nc2ccc(OC)cc12 (centres undefined),2.44
4,CCCCN(CCCC)CC(O)c1cc(/C=C/c2ccc(C(F)(F)F)cc2)nc(/C=C/c2ccc(C(F)(F)F)cc2)c1 (centres undefined),3.82
5,Cc1ccc2c(C(O)CC3CCCCN3)cc3ccc(C(F)(F)F)cc3c2c1 (centres undefined),3.16
6,OC(CC1CCCCN1)c1cc2cc(Cl)cc(Cl)c2c2cc(C(F)(F)F)ccc12 (centres undefined),4.43
7,CCC(C)NCC(O)c1cc(-c2ccc(Cl)cc2)nc(-c2ccc(Cl)cc2)c1 (centres undefined),4.09
8,OC(CC1CCCCN1)c1cc2cc(Br)ccc2c2ccccc12 (centres undefined),3.25
9,CCCCN(CCCC)CC(O)c1c(Cl)c(-c2ccc(Cl)cc2)nc2c(Cl)cc(Cl)cc12 (centres undefined),3.87
10,CCCCCCCN(CCCCCCC)CC(O)c1cccc2c1cc(Cl)c1ccc(Cl)cc12 (centres undefined),2.96
11,OC(CNC12CC3CC(CC(C3)C1)C2)c1cc(-c2ccccc2)nc2c(Cl)cc(Cl)cc12 (centres undefined),2.36
12,CCNC(C)(C)CC(O)c1cc(C(F)(F)F)nc2c(C(F)(F)F)cccc12 (centres undefined),2.54
13,CCCCNCCC(O)c1cc2ccc(C(F)(F)F)cc2c2cc(C(F)(F)F)ccc12 (centres undefined),4.73
14,Cc1ccc2nc(-c3ccccc3)cc(C(O)CC3CCCCN3)c2c1 (centres undefined),2.47
15,CCCCN(CCCC)CC(O)c1cc(-c2ccc(Cl)c(Cl)c2)nc2c(Cl)cc(Cl)cc12 (centres undefined),4.21
16,CCCCN(CCCC)CC(O)c1cc2ccccc2c2ccc(Cl)cc12 (centres undefined),2.51
17,CCCCN(CCCC)CC(O)c1nc(-c2ccc(Cl)cc2)nc2ccccc12 (centres undefined),2.85
18,CCCCN(CCCC)CC(O)c1cc2ccc(C(F)(F)F)cc2c2ccsc12 (centres undefined),2.81
19,CCCCCCCN(CCCCCCC)CC(O)c1cc(Cl)cc2ccc(-c3ccc(Cl)cc3)nc12 (centres undefined),2.34
20,OC(CC1CCCCN1)c1cc2cccc(C(F)(F)F)c2c2cc(C(F)(F)F)ccc12 (centres undefined),3.54
21,CCCCN(CCCC)CC(O)c1cc2c(Cl)cc(Cl)cc2c2cnccc12 (centres undefined),2.94
22,CCCCN(CCCC)CC(O)c1c(C)c2ccccc2c2ccccc12 (centres undefined),2.79
23,CCCCNC(C)(C)CC(O)c1cc(C(F)(F)F)nc2c(C(F)(F)F)cccc12 (centres undefined),3.27

row,SMILES,log(1/C)
1,OC(CC1CCCCN1)c1cc2ccccc2c2cc(Br)ccc12 (centres undefined),3.49
2,CCCCCCCN(CCCCCCC)CC(O)c1cc(Cl)cc2cc3ccccc3cc12 (centres undefined),3.1
3,CCCCCCCN(CCCCCCC)CC(O)c1cc2c(Cl)cc(Cl)cc2c2sccc12 (centres undefined),2.89
4,CCN(CC)CC(O)c1cc(-c2ccc(OC)cc2)nc2cc(Cl)c(OC)cc12 (centres undefined),2.92
5,CCCCN(CCCC)CC(O)c1c(F)c(-c2ccc(Cl)cc2)nc2c(Cl)cc(Cl)cc12 (centres undefined),4.22
6,CCCCN(CCCC)CC(O)c1cc(C(C)(C)C)nc2ccc(Cl)cc12 (centres undefined),2.91
7,CC(C)NCCC(O)c1cc2ccc(C(F)(F)F)cc2c2cc(C(F)(F)F)ccc12 (centres undefined),3.89
8,CCCCN(CCCC)CC(O)c1cc2cc(Cl)cc(Cl)c2c2ccc(Cl)cc12 (centres undefined),4.12
9,CCCCN(CCCC)CC(O)c1ccc(Cl)c2nc(-c3ccccc3)ccc12 (centres undefined),2.47
10,CCCCCCN(CCCCCC)CC(O)c1cc(-c2ccc(Cl)c(Cl)c2)nc2cc(C(F)(F)F)ccc12 (centres undefined),3.68
11,CCCCCCCNCC(O)c1cc(-c2ccc(C(F)(F)F)cc2)nc(-c2ccc(C(F)(F)F)cc2)c1 (centres undefined),3.67
12,CCCCN(CCCC)CC(O)c1cc2ccccc2c2cc(F)ccc12 (centres undefined),2.58
13,OC(CN1CCCCC1)c1cc(-c2ccc(Cl)cc2)nc2c(Cl)cc(Cl)cc12 (centres undefined),3.49
14,CCCCCCCN(CCCCCCC)CC(O)c1cc2ccc(Br)cc2c2sccc12 (centres undefined),2.67
15,CCCCN(CCCC)CC(O)c1c(OC)c2cc(Cl)ccc2c2ccc(Cl)cc12 (centres undefined),3.71
16,CCCCCCCN(CCCCCCC)CCCC(O)c1cc2ccc(C(F)(F)F)cc2c2cc(C(F)(F)F)ccc12 (centres undefined),3.72
17,CCCCCCCN(CCCCCCC)CC(O)c1cc2ccccc2c2cc(C(F)(F)F)ccc12 (centres undefined),3.56
18,CCCC(CCC)NCC(O)c1cc(/C=C/c2ccc(C(F)(F)F)cc2)nc(/C=C/c2ccc(C(F)(F)F)cc2)c1 (centres undefined),4.24
19,CCCCCCN(CCCCCC)CC(O)c1cccc2c1ccc1ccccc12 (centres undefined),2.03
20,CCCCN(CCCC)CCC(O)c1cc2c(Cl)cc(Cl)cc2c2cc(C(F)(F)F)ccc12 (centres undefined) [HALOFANTRINE],4.47
21,CCCC(CCC)NCC(O)c1cc2ccc(C(F)(F)F)cc2c2cc(C(F)(F)F)ccc12 (centres undefined),4.33
22,OC(CC1CCCCN1)c1cc2cc(Br)ccc2c2cc(C(F)(F)F)ccc12 (centres undefined),3.96
23,CC(C)(C)NCC(O)c1cc(C(F)(F)F)nc2c(C(F)(F)F)cccc12 (centres undefined),2.64

row,SMILES,log(1/C)
1,Cc1ccc2nc(Nc3ccc(Cl)cc3)cc(C(O)CC3CCCCN3)c2c1 (centres undefined),2.87
2,OC(CN1CCCCCC1)c1cc(-c2cccs2)nc2cccc(Br)c12 (centres undefined),2.89
3,CCCCN(CCCC)CC(O)c1cc2ccc(Cl)cc2c2cc(C(F)(F)F)ccc12 (centres undefined),3.65
4,COc1ccc(-c2cc(C(O)CC3CCCCN3)c3cccc(C)c3n2)cc1 (centres undefined),3.18
5,CCCCCCCN(CCCCCCC)CC(O)c1cc(-c2ccc(Cl)cc2)cc2ccccc12 (centres undefined),3.35
6,CCCCN(CCCC)CC(O)c1cc2cc(Cl)cc(Cl)c2c2cc(C(F)(F)F)ccc12 (centres undefined),3.74
7,CCCCCCCN(CCCCCCC)CC(O)c1cccc2c1ccc1ccc(C(F)(F)F)cc12 (centres undefined),2.34
8,CCCCN(CCCC)CC(O)c1cc2ccc(C(F)(F)F)cc2c2ccccc12 (centres undefined),2.8
9,CCCCN(CCCC)CC(O)c1cc2cc(Cl)ccc2c2ccccc12 (centres undefined),3.01
10,CCCCN(CCCC)CC(O)c1c(C)cnc2c1cc(Cl)c1ccccc12 (centres undefined),2.38
11,CCCCCCCN(CCCCCCC)CC(O)c1ccc2ccc3cccc(C(F)(F)F)c3c2c1 (centres undefined),2.58
12,CCCCN(CCCC)CC(O)c1cc2cc(Cl)c(Cl)cc2c2c(Cl)cc(Cl)cc12 (centres undefined),4.18
13,OC(CC1CCCCN1)c1cc2cc(Cl)cc(Cl)c2c2cc(Cl)ccc12 (centres undefined),4.46
14,CCCCCCCN(CCCCCCC)CC(O)c1cccc2cc3c(Cl)cccc3cc12 (centres undefined),2.44
15,OC(CC1CCCCN1)c1cc(-c2ccccc2)nc2c1ccc1ccccc12 (centres undefined),3.05
16,CCCCCCN(CCCCCC)CC(O)c1cc2ccc(C(F)(F)F)cc2c2ccsc12 (centres undefined),2.49
17,Cc1ccc(-c2cc(C(O)CC3CCCCN3)c3cc(F)ccc3n2)cc1 (centres undefined),2.34
18,OC(CCC1CCCCN1)c1cc2ccc(C(F)(F)F)cc2c2cc(C(F)(F)F)ccc12 (centres undefined),4.11
19,CCCCCCCN(CCCCCCC)CC(O)c1cc2c(Cl)cc(Cl)cc2c2cc(C)sc12 (centres undefined),3.48
20,CCCCCN(CCCCC)CC(O)c1ccc(Br)c2ccccc12 (centres undefined),2.16
21,CCCCN(CCCC)CC(O)c1cccc2cc3cc(Cl)c(Cl)cc3cc12 (centres undefined),2.48
